Molecules are shown by their SMILES.

The series is described as follows: Toxicity liver stage against HepG2, at 10uM. Format: cell-based. Set-up: test concentration 10 uM, cell line HepG2-A16-CD81EGFP. The conditions noted are these: human, HepG2-A16-CD81EGFP cells; read-out: INHIBITION
The method, boiled down: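 Uninfected HepG2-A16-CD81EGFP cells, 3 × 10^3 per well, 1536-well, plated on prespotted compound at 10 μM final, parasite-free screening media added to match infected plates; puromycin 10 μM positive, DMSO 0.5% negative; run in parallel with 48 h PbLuc assay at 37 °C, 5% CO2; viability by CellTiter-Glo luminescence, normalized to controls.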
Take `c1ccc2c(Cc3nnc([C@H]4CCN(CC5CC5)C4)o3)c[nH]c2c1`: the cytotoxicity at 10 µM came out at 4.73%.
The same measure for `CC(C)C1SCC(=O)Nc2c1cnn2-c1ccc(Cl)cc1F` (centres undefined): 17.2%.
Regarding `Cc1cnc2n(c1=O)C(CC(=O)NCc1cccs1)CS2` (centres undefined), the cytotoxicity at 10 µM was 4.68%.
The same measure for `Cc1nnc2ccc(OCCNS(C)(=O)=O)nn12`: -6.02%; for `CCS(=O)(=O)N1CCC(c2nnc(C(F)(F)F)o2)CC1`: -11%.
The same measure for `CN(C)c1ccc(C(O)CNC(=O)NCCCc2ccccc2)cc1` (centres undefined): -10%; for `O=C(NCCn1nc(-n2cncn2)ccc1=O)c1ccsc1`: 1.99%; for `Cc1cc(S(=O)(=O)N2CCC(S(C)(=O)=O)C2)ccc1F` (centres undefined): 0.246%.
The same measure for `COC(=O)c1ccc(C(=O)NCc2nn(C)c3c2COCC3)cc1`: 7.91%; for `O=C(Cc1cccs1)Nc1cnn(C2CCOC2)c1` (centres undefined): -7.86%.
Take `Cc1ccoc1C(=O)N1CC(C(=O)NCC2CC2)C2(CCOCC2)C1` (centres undefined): the cytotoxicity at 10 µM is -3%.
As for `O=c1[nH]nc2c(S(=O)(=O)N3CCCC3)cccn12`, the figure is -4.52%; as for `CCc1c(C(=O)O)nnn1-c1cccc(C)c1C`, -16.1%.
The same measure for `Cc1c(CN2CCOCC2)c(O)n(CCc2ccccc2)c(=O)c1C#N`: 4.1%; for `CCOCCCNC(=O)c1cc(OC)c2ccoc2c1`: 6.51%.
The same measure for `Cc1cc(C)n(CC(=O)Nc2cc(-c3ccncc3)[nH]n2)n1`: -5.77%; for `O=C(CCn1cccn1)N1CCC(c2nnc(-c3ccsc3)o2)CC1`: 4.25%.
In the case of `CNC(=O)C1CCCN(C(=O)c2cncs2)C1` (centres undefined), the cytotoxicity at 10 µM is 4.94%.
For `CSc1ncc(C(=O)NCCn2nccc2C)cn1`, the cytotoxicity at 10 µM is 2.86%.
As for `Oc1cc(CC2COCCN(CC3(O)CCOCC3)C2)ncn1` (centres undefined), the figure is 8.08%; as for `OCCN1CCCCC1c1cc[nH]n1` (centres undefined), -1.71%.
As for `CNC(=O)CNC(=O)Nc1ccc(Br)c(F)c1`, the figure is 5.44%; as for `N#Cc1cn(C2CC2)c(=O)n(Cc2noc(-c3cccs3)n2)c1=O`, 13%.
As for `CC(C)n1nnnc1-c1ccc(NC(=O)C(C)(C)C#N)cc1F`, the figure is -7.36%; as for `N#CCCN(C(=O)COC1CCCC1)C1CC1`, -4.14%; as for `COc1c(C2CCCN2Cc2nnc(C3CC3)n2C)c(C)nn1C` (centres undefined), 7.06%.
For `CN(CCc1ccccn1)C(=O)Cn1cc(-c2ccccc2)nn1`, the cytotoxicity at 10 µM came to 0.788%.
The same measure for `Cc1nc(C)c(C(=O)Nc2ccc(-c3nnc(N(C)C)o3)cc2)o1`: 1.87%; for `CC(c1ccco1)N(C(=O)Cn1nc2n(c1=O)CCCCC2)C1CC1` (centres undefined): -6.17%; for `CC(c1ccco1)N(C)C(=O)NCCOc1ccc(C#N)cc1` (centres undefined): -2.98%.
In the case of `O=C(c1cc(C2CC2)[nH]n1)N1CCN(c2nccs2)CC1`, the cytotoxicity at 10 µM stood at 1.39%.
The same measure for `O=C1CN(C(=O)c2cc(Cl)ccc2F)c2ccncc2N1`: 5.92%.
As for `CC(C)(C(=O)NCCS(N)(=O)=O)c1cccc(Br)c1`, the figure is -8.35%; as for `O=c1[nH]c(CCN2CCN(CC(F)(F)F)CC2)nc2ccccc12`, 4.44%.
The same measure for `N#Cc1cc(CSCCN2CCOCC2)ccc1F`: -7.73%; for `CC(C)N(C)S(=O)(=O)N1CCCC1CC(=O)c1cccs1` (centres undefined): 5.17%; for `Cn1nccc1CNS(=O)(=O)c1cc(F)ccc1Br`: 11.8%.
`NC(=O)NC(=O)CCN(Cc1ccccc1)CC1CCOCC1`: the cytotoxicity at 10 µM is -1.86%.
`CC(C)c1nnc2n1CC(CNCc1ccsc1)CC2` (centres undefined): the cytotoxicity at 10 µM was -1.61%.
As for `O=C(NCCNc1ncccn1)N1CCCC1c1ccc(F)cc1` (centres undefined), the figure is 0.932%; as for `CCN(CC)C(CNC(=O)c1ccc(S(=O)(=O)NC)cc1)c1ccco1` (centres undefined), -13.5%.
With `CN1CCCN(C(=O)c2cnsn2)c2cc(Cl)ccc21`, the cytotoxicity at 10 µM is -7.34%.
As to `Cc1ccsc1CN(C)Cn1nccc1-c1cccnc1`, the cytotoxicity at 10 µM is 7.49%.
For `CS(=O)(=O)CCSc1n[nH]c(-c2ccc3c(c2)CCC3)n1`, the cytotoxicity at 10 µM is -2.14%.
As for `CCNC(=O)CN1CCSC2(CCCCC2)C1`, the figure is -2.64%; as for `O=C(Cc1ccc(S(=O)(=O)C(F)F)cc1)N1CCCC1`, -13.5%; as for `O=C1C(Sc2nnnn2C2CC2)CCN1c1ccccc1F` (centres undefined), 4.05%.
As for `CC(C)N(CCCNC(=O)C1CC1)S(C)(=O)=O`, the figure is -5.55%.
As for `Cc1noc(CCCc2nc(C3CCOC3)no2)n1` (centres undefined), the figure is 3.5%; as for `O=C(C1CCCN(CCc2ccc3c(c2)CCO3)C1)N1CCCC1` (centres undefined), -19.8%; as for `CCN(CC)c1ncccc1CNCc1cc2ccccc2s1`, 4.43%.
With `COc1cccc(-n2cc(-c3ccnc(N[C@H](CO)C(C)C)n3)cn2)c1`, the cytotoxicity at 10 µM was -2.04%.
The same measure for `C[C@@H]1CN(S(=O)(=O)c2ccc(F)cc2Cl)C[C@]1(C)O`: -2.83%; for `O=C(NCc1ccc(CO)cc1)C1CCOc2ccccc2C1` (centres undefined): -3.54%; for `Cc1nc2c(c(NCC(=O)NC(C)C)n1)Cc1ccccc1OC2`: 4.81%.
As for `O=C(CCCOCc1ccccc1)N1CCCC(c2ncc[nH]2)C1` (centres undefined), the figure is 8.54%.
Consider `COc1ccc(-n2c(COC(C)C)n[nH]c2=O)cc1`, for which the cytotoxicity at 10 µM stood at 3.45%.
For the compound `O=S(=O)(CC1CC1)c1ncc(CN2CCSCC2)n1CC1CCCO1` (centres undefined), the cytotoxicity at 10 µM was -1.07%.
The same measure for `CCCc1cc(NCc2ccc(CO)cc2)n2nccc2n1`: -14.1%; for `O=C(c1ccc(=O)[nH]c1)N1CCCC1c1nc2cc(F)ccc2[nH]1` (centres undefined): 14.3%.
The same measure for `CC(C)c1cc(C2CCCN2C(=O)CN2C(=O)CCNC2=O)no1` (centres undefined): 18.8%.
As for `CN(C)c1nc2c(c(=O)[nH]1)CCN(C(=O)C1CCCO1)C2` (centres undefined), the figure is -43.3%; as for `COc1cc(NCC(c2ccccn2)N2CCOCC2)ncn1` (centres undefined), -49.1%; as for `Cc1cc2nc(C(C)C)cc(N3CCN(S(N)(=O)=O)CC3)n2n1`, -11.3%.
Turning to `O=C(NC1CCCC1)N1C[C@H]2CN(c3ccccn3)C[C@@]2(C(=O)O)C1`, the cytotoxicity at 10 µM is 6.12%.
The same measure for `COCCOCC(=O)N(Cc1cccc(C)c1)C(C)C`: -12.4%; for `CCc1noc(C)c1-c1nc(Cc2cccs2)nn1C1CCN(C)CC1`: -17.3%; for `CN1CCN(C2CCN(CCOc3cccc(F)c3)CC2)C1=O`: -2.45%.
As for `CC(C)c1n[nH]c(C2CN(C(=O)c3cn4ccccc4n3)CCO2)n1` (centres undefined), the figure is 0.153%.
The same measure for `Cc1nc(C)n(CC2CN(Cc3ccccc3C#N)CCO2)n1` (centres undefined): -8.8%; for `O=C(c1cc(-c2cccs2)on1)N1CCCCC1Cn1cccn1` (centres undefined): -2.93%; for `CC(C)c1ncncc1C(=O)N1CCN(Cc2ccccn2)CC1`: -2.87%.
For `CCc1nc(C2CCCN2C(=O)Cc2cccs2)no1` (centres undefined), the cytotoxicity at 10 µM was -7.85%.
As for `Cc1ncsc1C(=O)N(Cc1cccs1)C1CC1`, the figure is -6.13%; as for `CC(C)N1CC(C(=O)NCc2cccnc2-n2cccn2)CC1=O` (centres undefined), -10.8%.
As for `Cc1cnn(CC2CCCN2Cc2c(C)noc2C)c1` (centres undefined), the figure is -15.8%; as for `CC(C)(C)n1cc(C(=O)N2CCN(Cc3ccco3)CC2)cn1`, -7.36%; as for `CCC1CN(CC(=O)N2CCCC2)CCN1CCOC` (centres undefined), -4.22%.
Turning to `Cc1nc(C)n(CC2CCCCN2Cc2nnc(C3CC3)o2)n1` (centres undefined), the cytotoxicity at 10 µM is -10.7%.
The same measure for `CC(C)c1nn(C)c(N(C)C)c1CNCC(O)c1ccccc1F` (centres undefined): -5.87%; for `CN(Cc1ccsc1)C(=O)c1cccc(F)c1`: -2.45%.
As for `CC(C)CN1CCN(C(=O)Nc2cc(C(F)(F)F)c[nH]c2=O)CC1`, the figure is -3.43%.
As for `CCOCC(O)CN1CCN(C(=O)c2cccnc2OC)CC1` (centres undefined), the figure is -4.71%; as for `CC(C)=CCN(C)C1CCCN(Cc2noc(C)n2)C1` (centres undefined), -19.6%.
Take `CC(NCc1c(C(C)C)nn(C)c1N1CCOCC1)C(N)=O` (centres undefined): the cytotoxicity at 10 µM is -5.23%.
The same measure for `O=C(Nc1ccccc1OC(F)F)C1=NN(c2ccccc2)C(=O)CN1`: -3.58%.
As for `CCc1n[nH]c(C2CN(C(=O)c3cc4c(s3)CCCC4)CCO2)n1` (centres undefined), the figure is -10.1%; as for `CC(C)c1n[nH]c(C2CN(C(=O)CCn3ccccc3=O)CCO2)n1` (centres undefined), 4.48%; as for `Cc1cnc(CN(C)CC2CCCN2c2cccnn2)cn1` (centres undefined), -0.241%.
The same measure for `CCc1n[nH]c(C2CN(C(=O)c3cnc[nH]3)CCO2)n1` (centres undefined): -0.481%; for `c1cnn(CCNCc2csc(-c3ccsc3)n2)c1`: 1.97%.
Turning to `O=C(NCc1cncc2c1CCN(Cc1ccoc1)C2)C1CC1`, the cytotoxicity at 10 µM worked out at 4.03%.
As to `Cc1cccc(CN2CC[C@@H]3[C@@H]2CCN3C(=O)c2ccoc2C)n1`, the cytotoxicity at 10 µM was -3.99%.
The same measure for `O=C1CC[C@H]2[C@H](CCN2C(=O)C2CCCO2)N1Cc1cccnc1` (some centres undefined): -8.6%.
With `CCOC(=O)[C@]12CCCN(Cc3nccs3)C[C@H]1CN(S(C)(=O)=O)C2`, the cytotoxicity at 10 µM is -5.79%.
For the compound `COc1ncccc1CN1C[C@@H]2COC[C@]2(CNS(C)(=O)=O)C1`, the cytotoxicity at 10 µM came to 8.01%.
As for `FC(F)(F)c1ccnc(N2C[C@H]3CCN(c4cccnc4)C[C@H]3C2)n1`, the figure is 6.88%.
The same measure for `OC(CN1CCN(Cc2cc(F)cc(F)c2)CC1)C1CC1` (centres undefined): 11.5%.
Take `Cc1ccoc1C1=NNC(=CN2CCn3c(nnc3C3CC3)C2)O1`: the cytotoxicity at 10 µM is 7.65%.
